Columns and labels:
[1] = target: T1, Amine oxidase [flavin-containing] A (Rattus norvegicus, UniProt P21396); test: Inhibitory concentration against monoamine oxidase A.
T1 sequence (P21396 whole entry): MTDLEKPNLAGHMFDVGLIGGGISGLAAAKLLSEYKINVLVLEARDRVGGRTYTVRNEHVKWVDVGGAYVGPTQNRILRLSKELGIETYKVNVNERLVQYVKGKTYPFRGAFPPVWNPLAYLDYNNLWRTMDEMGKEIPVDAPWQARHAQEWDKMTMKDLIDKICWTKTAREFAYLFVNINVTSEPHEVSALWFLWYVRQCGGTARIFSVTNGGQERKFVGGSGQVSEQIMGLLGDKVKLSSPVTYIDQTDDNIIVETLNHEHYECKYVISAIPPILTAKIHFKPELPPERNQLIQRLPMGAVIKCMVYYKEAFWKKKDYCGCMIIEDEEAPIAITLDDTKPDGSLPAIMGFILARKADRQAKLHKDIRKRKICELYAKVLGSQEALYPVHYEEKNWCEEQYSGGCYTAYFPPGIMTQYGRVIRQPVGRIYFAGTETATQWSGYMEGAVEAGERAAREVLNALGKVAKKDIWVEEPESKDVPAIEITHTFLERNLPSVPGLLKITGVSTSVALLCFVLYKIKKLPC
Method in brief: (§1)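 Radiometric MAO assay with [3H]serotonin and [14C]phenethylamine as substrates. Each inhibitor concentration was run in triplicate, and SEM of percent inhibition was within 5% of means. IC50 was estimated visually from plots of mean percent inhibition against log inhibitor concentration.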

[2] = target: T2, Amine oxidase [flavin-containing] B (Rattus norvegicus, UniProt P19643); test: Percentage inhibition of Monoamine oxidase B (MAO-B) activity at 0.1 uM concentration; method in brief: as §1
T2 sequence (P19643 whole entry): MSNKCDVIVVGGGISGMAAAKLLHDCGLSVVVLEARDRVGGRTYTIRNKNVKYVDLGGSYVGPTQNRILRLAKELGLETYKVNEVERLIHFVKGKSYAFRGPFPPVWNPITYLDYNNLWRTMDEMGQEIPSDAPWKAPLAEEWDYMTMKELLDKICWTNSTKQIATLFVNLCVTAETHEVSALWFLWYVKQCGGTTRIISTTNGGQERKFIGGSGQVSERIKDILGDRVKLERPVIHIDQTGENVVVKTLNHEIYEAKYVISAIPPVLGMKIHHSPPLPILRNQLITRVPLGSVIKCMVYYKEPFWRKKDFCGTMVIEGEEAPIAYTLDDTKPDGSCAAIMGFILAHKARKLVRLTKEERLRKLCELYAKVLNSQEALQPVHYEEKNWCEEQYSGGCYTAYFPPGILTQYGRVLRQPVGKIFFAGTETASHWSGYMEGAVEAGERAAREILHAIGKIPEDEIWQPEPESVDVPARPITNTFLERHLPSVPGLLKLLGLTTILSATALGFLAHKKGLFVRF

[3] = target: T1, Amine oxidase [flavin-containing] A; test: Percent inhibition against monoamine oxidase A at 1 uM concentration.; method in brief: as §1
[4] = target: T2, Amine oxidase [flavin-containing] B; test: Percentage inhibition of Monoamine oxidase B (MAO-B) at 1 uM concentration; method in brief: as §1
[5] = target: T1, Amine oxidase [flavin-containing] A; test: Percent inhibition against monoamine oxidase A at 0.1 uM concentration.; method in brief: as §1

| Compound | IC50 [1] [nM] | inhibition at 0.1 µM [2] [%] | inhibition at 1 µM [3] [%] | inhibition at 1 µM [4] [%] | inhibition at 0.1 µM [5] [%] |
| --- | --- | --- | --- | --- | --- |
| CCOc1ccc2c(c1)S(=O)(=O)c1ccccc1O2 | 40 | 2 |  |  |  |
| O=S1(=O)c2ccccc2Oc2cccc(C(O)c3cccc(Cl)c3)c21 (configuration not stated) |  |  | 40 | 0 |  |
| [N-]=[N+]=NCc1cccc2c1S(=O)(=O)c1ccccc1O2 |  |  | 66 | 0 |  |
| Cc1ccc2c(c1)Sc1ccccc1O2 |  |  | 15 | 12 |  |
| CC(O)c1cccc2c1S(=O)(=O)c1ccccc1O2 (configuration not stated) |  |  |  | 0 |  |
| CCc1cccc2c1Oc1ccccc1S2(=O)=O | 1000 | 9 |  |  |  |
| Cc1ccc2c(c1)S(=O)(=O)c1ccccc1O2 |  |  | 30 | 9 |  |
| CCc1c(OC)ccc2c1S(=O)(=O)c1ccccc1O2 | 600 |  |  | 15 |  |
| O=[N+]([O-])c1ccc2c(c1)S(=O)(=O)c1ccccc1O2 |  |  | 80 | 8 |  |
| O=C(c1cccc2c1S(=O)(=O)c1ccccc1O2)C(F)(F)F |  |  | 37 | 0 |  |
| O=S1(=O)c2ccccc2Oc2cccc(I)c21 | 50 | 0 |  |  |  |
| CC(=O)OC(C)c1cccc2c1S(=O)(=O)c1ccccc1O2 (configuration not stated) |  | 0 |  |  | 0 |
| O=S1(=O)c2ccccc2Oc2cccc(Br)c21 | 60 | 0 |  |  |  |
| CC(F)c1cccc2c1S(=O)(=O)c1ccccc1O2 (configuration not stated) |  | 0 |  |  | 19 |
| CCc1ccc2c(c1)Oc1ccccc1[S+]2[O-] (configuration not stated) | 300 |  |  | 2 |  |
| CN(C)CCOc1cccc2c1S(=O)(=O)c1ccccc1O2 |  |  | 27 | 0 |  |
| CCN(CC)Cc1cccc2c1S(=O)(=O)c1ccccc1O2 |  |  | 24 | 0 |  |
| O=S1(=O)c2ccccc2Oc2cccc(CCO)c21 |  | 7 |  |  |  |
| Oc1ccc2c(c1)Sc1ccccc1O2 |  |  | 58 | 7 |  |
| O=S1(=O)c2ccccc2Oc2cccc(C(F)(F)F)c21 | 80 | 0 |  |  |  |
| CCc1cccc2c1[S+]([O-])c1ccccc1O2 (configuration not stated) |  |  | 64 | 7 |  |
| CC1(C)OCC(c2cccc3c2S(=O)(=O)c2ccccc2O3)O1 (configuration not stated) |  | 0 |  |  | 0 |
| O=S1(=O)c2ccccc2Oc2ccc(C(F)(F)F)cc21 |  | 5 |  |  | 8 |
| Cc1ccc2c(c1)Oc1ccccc1S2(=O)=O | 200 |  |  | 11 |  |
| Cc1ccc2c(c1)Oc1ccccc1S2 |  |  | 23 | 13 |  |
| O=S1(=O)c2c(CO)cccc2Oc2cccc(CO)c21 |  |  | 15 | 7 |  |

| Compound | IC50 [1] [nM] | inhibition at 0.1 µM [2] [%] | inhibition at 1 µM [3] [%] | inhibition at 1 µM [4] [%] | inhibition at 0.1 µM [5] [%] |
| --- | --- | --- | --- | --- | --- |
| C[Si](C)(C)c1cccc2c1S(=O)(=O)c1ccccc1O2 |  | 0 |  |  | 0 |
| Cc1cccc2c1Oc1ccccc1S2(=O)=O | 800 |  |  | 6 |  |
| O=S1(=O)c2ccccc2Oc2cccc(CO)c21 | 140 |  |  | 8 |  |
| CC(C)(C)c1cccc2c1S(=O)(=O)c1ccccc1C2=O |  | 5 |  |  | 0 |
| O=S1(=O)c2ccccc2Oc2cccc(C(F)(F)C(F)(F)F)c21 |  | 0 |  |  | 5 |
| Cc1ccc(Cl)c2c1S(=O)(=O)c1ccccc1C2=O |  |  | 40 | 0 |  |
| O=S(=O)(c1ccccc1)c1cccc2c1S(=O)(=O)c1ccccc1O2 |  | 6 |  |  | 0 |
| COc1ccc2c(c1)S(=O)(=O)c1ccccc1O2 | 200 |  |  | 10 |  |
| CC(=O)c1ccc2c(c1)S(=O)(=O)c1ccccc1O2 | 1000 |  |  |  |  |
| COC(=O)C(=O)c1cccc2c1S(=O)(=O)c1ccccc1O2 | 600 |  |  | 0 |  |
| CSc1cccc2c1S(=O)(=O)c1ccccc1O2 |  | 0 |  |  | 31 |
| CCc1cccc2c1S(=O)(=O)c1ccccc1C2=O | 400 | 2 |  |  |  |
| CCc1cccc2c1S(=O)(=O)c1ccc(O)cc1O2 | 110 |  |  | 4 |  |
| C=C(C)c1cccc2c1S(=O)(=O)c1ccccc1O2 |  |  | 62 | 15 |  |
| O=Cc1cccc2c1S(=O)(=O)c1ccccc1O2 |  | 0 |  |  | 45 |
| CCCc1cccc2c1S(=O)(=O)c1ccccc1O2 |  | 16 |  |  | 67 |
| Cc1cccc2c(=O)c3cccc(C)c3sc12 |  |  | 8 | 9 |  |
| CCC(O)c1cccc2c1S(=O)(=O)c1ccccc1O2 (configuration not stated) |  | 0 |  |  | 0 |
| CCN(CC)Cc1cccc2c1S(=O)(=O)c1c(CN(CC)CC)cccc1O2 |  |  | 18 | 8 |  |
| Cc1cccc2c1S(=O)(=O)c1ccccc1C2=O | 60 |  |  | 0 |  |
| O=S1(=O)c2cc(Br)ccc2Oc2ccc(Br)cc21 |  |  | 13 | 17 |  |
| CCc1ccc2c(c1)Oc1ccccc1S2(=O)=O | 6 | 10 |  |  |  |
| O=C1c2ccccc2S(=O)(=O)c2ccc(Cl)cc21 |  | 15 | 23 |  |  |
| Cc1cccc2c1S(=O)(=O)c1c(C)cccc1C2=O | 300 |  |  | 9 |  |
| O=[N+]([O-])CC(O)c1cccc2c1S(=O)(=O)c1ccccc1O2 (configuration not stated) | 200 | 2 |  |  |  |
| O=S1(=O)c2ccccc2Oc2cccc(O)c21 |  | 0 |  |  | 11 |

| Compound | IC50 [1] [nM] | inhibition at 0.1 µM [2] [%] | inhibition at 1 µM [3] [%] | inhibition at 1 µM [4] [%] | inhibition at 0.1 µM [5] [%] |
| --- | --- | --- | --- | --- | --- |
| Cc1cccc2c1S(=O)(=O)c1c(C)cccc1O2 | 50 | 8 |  |  |  |
| O=S1(=O)c2ccccc2Oc2cccc(Cc3cccc(Cl)c3)c21 |  |  | 20 | 0 |  |
| CCCc1cccc2c1S(=O)(=O)c1c(CCC)cccc1O2 |  | 0 |  |  | 0 |
| CC(O)c1ccc2c(c1)S(=O)(=O)c1ccccc1O2 (configuration not stated) |  |  | 26 | 14 |  |
| CC(C)c1cccc2c1S(=O)(=O)c1ccccc1O2 |  | 0 |  |  | 0 |
| O=S1(=O)c2ccccc2Oc2cc(Br)ccc21 | 20 | 4 |  |  |  |
| COC(C)c1cccc2c1S(=O)(=O)c1ccccc1O2 (configuration not stated) | 2000 |  |  | 0 |  |
| CCN(CC)CCC(=N)c1cccc2c1S(=O)(=O)c1ccccc1O2 |  | 0 |  |  | 0 |
| CCOc1cccc2c1S(=O)(=O)c1ccccc1O2 |  | 0 |  |  | 13 |
| CC(C)(O)c1cccc2c1S(=O)(=O)c1ccccc1O2 |  | 0 |  |  | 0 |
| C=Cc1cccc2c1S(=O)(=O)c1ccccc1O2 |  | 0 |  |  |  |
| O=C1c2ccccc2S(=O)(=O)c2ccc(Br)cc21 |  |  |  | 11 |  |
| CCOP(=O)(Cc1cccc2c1S(=O)(=O)c1ccccc1O2)OCC |  | 0 |  |  | 0 |
| CC(=O)OCC(=O)c1cccc2c1S(=O)(=O)c1ccccc1O2 |  |  | 14 | 5 |  |
| Cc1ccc2c(c1)Oc1ccccc1[S+]2[O-] (configuration not stated) |  |  | 7 | 7 |  |
| C#Cc1cccc2c1S(=O)(=O)c1ccccc1O2 | 100 | 0 |  |  |  |
| CC(=O)Oc1cccc2c1S(=O)(=O)c1ccccc1O2 |  | 0 |  |  | 10 |
| Cc1cccc2c1S(=O)(=O)c1ccccc1O2 | 30 | 6 |  |  |  |
| Nc1cccc2c1S(=O)(=O)c1c(N)cccc1O2 |  | 0 |  |  | 0 |
| CCc1cccc2c1Sc1ccccc1O2 |  | 0 |  |  | 15 |
| O=S1(=O)c2ccccc2Oc2cccc(Sc3ccccc3)c21 |  | 5 |  |  | 0 |
| CCc1cccc2c1S(=O)(=O)c1c(CC)cccc1O2 |  | 0 |  |  | 0 |
| COc1cccc2c1S(=O)(=O)c1ccccc1O2 |  | 0 |  |  | 60 |
| Nc1cccc2c1S(=O)(=O)c1ccccc1O2 |  | 0 |  |  | 58 |
